ChEMBL document CHEMBL1151174, “Labdanes and isopimaranes from Platycladus orientalis and their effects on erythrocyte membrane and on Plasmodium falciparum growth in the erythrocyte host cells” (J Nat Prod, 2004)
Calls of active or inactive are those of the source. No cut-off for these calls is given here.

Assays:
[1] = tested on: Erythrocyte; assay: Induction of membrane modification in erythrocytes assessed as formation of echinocyte type 3 shape change at 100 ug/mL after 48 hrs by phase contrast light microscopy; type: functional, cell-based
In short: (§1)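 Nonparasitized erythrocytes incubated with compound under the antiplasmodial culture conditions, without radiotracer. Controls held 0% or 0.5% DMSO and no compound. At 48 h, samples spread on slides, air-dried, methanol-fixed and Giemsa-stained for phase-contrast light microscopy. Dominant cell shapes scored by Bessis nomenclature; degree of lysis also graded.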

[2] = tested on: Erythrocyte; assay: Induction of membrane modification in erythrocytes assessed as formation of echinocyte type 3 shape change at 50 ug/mL after 48 hrs by phase contrast light microscopy; type: functional, cell-based; in short: as §1
[3] = tested on: Erythrocyte; assay: Induction of membrane modification in erythrocytes assessed as formation of echinocyte type 2 shape change at 25 ug/mL after 48 hrs by phase contrast light microscopy; type: functional, cell-based; in short: as §1
[4] = tested on: Erythrocyte; assay: Induction of membrane modification in erythrocytes assessed as formation of echinocyte type 1 shape change at 12.5 ug/mL after 48 hrs by phase contrast light microscopy; type: functional, cell-based; in short: as §1
[5] = tested on: Plasmodium falciparum; assay: Antiplasmodial activity against Plasmodium falciparum 3D7 by [3H]phenylalanine uptake; type: functional, organism-based; conditions: 3D7, 48 h
In short: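 Asynchronous cultures of chloroquine-sensitive P. falciparum 3D7 in erythrocytes, initial parasitemia 1.5%. Compounds added from DMSO solutions, final DMSO up to 0.5% in growth medium. Growth indexed by [3H]phenylalanine incorporation. Inhibition curves from eight concentrations, each in triplicate, give IC50 (50% growth inhibition). Chloroquine diphosphate as positive reference.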

[6] = tested on: Erythrocyte; assay: Induction of membrane modification in erythrocytes assessed as formation of echinocyte type 1 and discocyte shape change at 100 ug/mL after 48 hrs by phase contrast light microscopy; type: functional, cell-based; in short: as §1
[7] = tested on: Erythrocyte; assay: Induction of membrane modification in erythrocytes assessed as formation of echinocyte type 1 and discocyte shape change at 50 ug/mL after 48 hrs by phase contrast light microscopy; type: functional, cell-based; in short: as §1
[8] = tested on: Erythrocyte; assay: Induction of membrane modification in erythrocytes assessed as formation of discocyte shape change at 25 ug/mL after 48 hrs by phase contrast light microscopy; type: functional, cell-based; in short: as §1
[9] = tested on: Erythrocyte; assay: Induction of membrane modification in erythrocytes assessed as formation of discocyte shape change at 12.5 ug/mL after 48 hrs by phase contrast light microscopy; type: functional, cell-based; in short: as §1
[10] = tested on: Erythrocyte; assay: Induction of membrane modification in erythrocytes assessed as formation of echinocyte type 1 shape change at 100 ug/mL after 48 hrs by phase contrast light microscopy; type: functional, cell-based; in short: as §1
[11] = tested on: Erythrocyte; assay: Induction of membrane modification in erythrocytes assessed as formation of discocyte shape change at 50 ug/mL after 48 hrs by phase contrast light microscopy; type: functional, cell-based; in short: as §1
[12] = tested on: Erythrocyte; assay: Induction of membrane modification in erythrocytes assessed as formation of spherostomatocyte type 2 shape change at 100 ug/mL after 48 hrs by phase contrast light microscopy; type: functional, cell-based; in short: as §1
[13] = tested on: Erythrocyte; assay: Induction of membrane modification in erythrocytes assessed as formation of spherostomatocyte type 1 shape change at 50 ug/mL after 48 hrs by phase contrast light microscopy; type: functional, cell-based; in short: as §1
[14] = tested on: Erythrocyte; assay: Induction of membrane modification in erythrocytes assessed as formation of stomatocyte type 2 and 1 shape change at 25 ug/mL after 48 hrs by phase contrast light microscopy; type: functional, cell-based; in short: as §1
[15] = tested on: Erythrocyte; assay: Induction of membrane modification in erythrocytes assessed as formation of stomatocyte type 2 shape change at 100 ug/mL after 48 hrs by phase contrast light microscopy; type: functional, cell-based; in short: as §1
[16] = tested on: Erythrocyte; assay: Induction of membrane modification in erythrocytes assessed as formation of stomatocyte type 1 and discocyte shape change at 50 ug/mL after 48 hrs by phase contrast light microscopy; type: functional, cell-based; in short: as §1
[17] = tested on: Erythrocyte; assay: Induction of membrane modification in erythrocytes assessed as formation of stomatocyte type 3 and 2 shape change at 50 ug/mL after 48 hrs by phase contrast light microscopy; type: functional, cell-based; in short: as §1
[18] = tested on: Erythrocyte; assay: Induction of membrane modification in erythrocytes assessed as formation of stomatocyte type 2 and discocyte shape change at 25 ug/mL after 48 hrs by phase contrast light microscopy; type: functional, cell-based; in short: as §1
[19] = tested on: Erythrocyte; assay: Induction of membrane modification in erythrocytes assessed as formation of spherostomatocyte type 1 shape change at 100 ug/mL after 48 hrs by phase contrast light microscopy; type: functional, cell-based; in short: as §1
[20] = tested on: Erythrocyte; assay: Induction of membrane modification in erythrocytes assessed as formation of spheroechinocyte type 2 shape change at 100 ug/mL after 48 hrs by phase contrast light microscopy; type: functional, cell-based; in short: as §1
[21] = tested on: Erythrocyte; assay: Induction of membrane modification in erythrocytes assessed as formation of spheroechinocyte type 1 and echinocyte type 3 shape change at 100 ug/mL after 48 hrs by phase contrast light microscopy; type: functional, cell-based; conditions: 50 ug/mL, in the assay text read “50 ug/mL” for “100 ug/mL”; in short: as §1
[22] = tested on: Erythrocyte; assay: Induction of membrane modification in erythrocytes assessed as formation of echinocyte type 3 shape change at 25 ug/mL after 48 hrs by phase contrast light microscopy; type: functional, cell-based; in short: as §1

Q: With `C=C[C@@]1(C)CCC2=C(CC[C@H]3C(C)(C)[C@@H](O)CC[C@]23C)C1` as the compound, how does the Activity [1] read?
A: Active

Q: And the Activity [2]?
A: Active

Q: What about the Activity [3] of the same compound?
A: Active

Q: What about the Activity [4] of the same compound?
A: Active

Q: And the IC50 [5]?
A: 24.6 µM

Q: What does the source list for `C=C1CC[C@@H]2[C@](C)(CCC[C@]2(C)C(=O)O)[C@H]1CCC1=CC(=O)OC1O` (stereo not given in full)?
A: Activity [6]: Active; Activity [7]: Active; Activity [8]: Active; Activity [9]: Active; IC50 [5]: 84.1 µM

Q: How did the Activity [10] turn out when `C=C[C@@]1(C)CC[C@H]2[C@@](O)(CC[C@H]3C(C)(C)[C@@H](O)CC[C@@]32C)C1` was run?
A: Active

Q: And the Activity [11]?
A: Active

Q: And the Activity [8]?
A: Active

Q: And the Activity [9]?
A: Active

Q: And the IC50 [5]?
A: 80.9 µM

Q: For `C=C1CC[C@@H]2[C@](C)(CCC[C@]2(C)C(=O)O)[C@H]1CCC1=CC(O)OC1=O` (stereo not given in full), which Activity [6] is on record?
A: Active

Q: What about the Activity [11] of the same compound?
A: Active

Q: What about the Activity [8] of the same compound?
A: Active

Q: What about the Activity [9] of the same compound?
A: Active

Q: What about the IC50 [5] of the same compound?
A: 145 µM

Q: Which results are given for `CC1(C)CCC[C@@]2(C)[C@H]1CC[C@@]1(CO1)[C@@H]2C/C=C(/C=O)CC=O` [AFRAMODIAL]?
A: Activity [12]: Active; Activity [13]: Active; Activity [14]: Active; Activity [9]: Active; IC50 [5]: 76.3 µM

Q: What does the source list for `C=C1CC[C@@H]2[C@](C)(CCC[C@]2(C)C(=O)O)[C@H]1CC/C(C)=C/CO` [ISOCUPRESSIC ACID]?
A: Activity [15]: Active; Activity [11]: Active; Activity [8]: Active; Activity [9]: Active; IC50 [5]: 104 µM

Q: For `C=C1CC[C@@H]2[C@](C)(CCC[C@]2(C)C(=O)O)[C@H]1CCc1ccoc1` [LAMBERTIAINC ACID], which Activity [15] is on record?
A: Active

Q: What about the Activity [16] of the same compound?
A: Active

Q: And the Activity [8]?
A: Active

Q: And the Activity [9]?
A: Active

Q: What about the IC50 [5] of the same compound?
A: 130 µM

Q: With `C=C1CC[C@@H]2[C@](C)(CCC[C@]2(C)C(=O)OC)[C@H]1CCC1=CCOC1=O` [PINUSOLIDE] as the compound, how does the Activity [17] read?
A: Active

Q: What about the Activity [18] of the same compound?
A: Active

Q: And the Activity [9]?
A: Active

Q: And the IC50 [5]?
A: 53.4 µM

Q: And the Activity [19]?
A: Active

Q: How did the Activity [15] turn out when `C=C1CC[C@@H]2[C@](C)(CCC[C@]2(C)C(=O)O)[C@H]1CCC1=CCOC1=O` [PINUSOLIDIC ACID] was run?
A: Active

Q: And the Activity [7]?
A: Active

Q: And the Activity [8]?
A: Active

Q: What about the Activity [9] of the same compound?
A: Active

Q: What about the IC50 [5] of the same compound?
A: 164 µM

Q: `C=C[C@]1(C)C=C2CC[C@H]3[C@](C)(CO)[C@@H](O)CC[C@]3(C)[C@H]2CC1` [SANDARACOPIMARADIENEDIOL] was tested. Which Activity [20] did it give?
A: Active

Q: And the Activity [21]?
A: Active

Q: And the Activity [22]?
A: Active

Q: And the Activity [4]?
A: Active

Q: And the IC50 [5]?
A: 93.3 µM
